What was measured:
[1] = Displacement of [3H]RHM-1 from sigma 2-type opioid receptor in rat liver homogenates; type: tissue-based
[2] = Partition coefficient, log P of the compound; type: physicochemical; details: octanol/water
[3] = Selectivity ratio, Ki for sigma 1 receptor in guinea pig brain homogenates to Ki for sigma 2 receptor in rat liver homogenates; type: tissue-based
[4] = molecular target: Sigma non-opioid intracellular receptor 1 (Cavia porcellus, UniProt Q60492); experiment: Displacement of [3H](+)-pentazocine from sigma 1-type opioid receptor in guinea pig brain homogenates; type: tissue-based
Sigma non-opioid intracellular receptor 1, sequence (Q60492 whole entry): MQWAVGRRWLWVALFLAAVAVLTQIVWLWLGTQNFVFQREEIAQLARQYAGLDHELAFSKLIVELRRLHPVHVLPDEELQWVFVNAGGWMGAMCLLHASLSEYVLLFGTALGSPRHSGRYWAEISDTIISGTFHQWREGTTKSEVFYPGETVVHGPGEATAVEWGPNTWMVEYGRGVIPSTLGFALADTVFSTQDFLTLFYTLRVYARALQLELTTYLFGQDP

EMT6 = experiment: Binding affinity to sigma 2 receptor in mouse EMT6 cell membrane homogenates; type: cell membranes; details: tested as the 18F-labelled form
[5] = molecular target: T1, 5-hydroxytryptamine receptor 3A (Homo sapiens, UniProt P46098); experiment: Binding affinity to 5HT3 receptor
T1 sequence (P46098 whole entry): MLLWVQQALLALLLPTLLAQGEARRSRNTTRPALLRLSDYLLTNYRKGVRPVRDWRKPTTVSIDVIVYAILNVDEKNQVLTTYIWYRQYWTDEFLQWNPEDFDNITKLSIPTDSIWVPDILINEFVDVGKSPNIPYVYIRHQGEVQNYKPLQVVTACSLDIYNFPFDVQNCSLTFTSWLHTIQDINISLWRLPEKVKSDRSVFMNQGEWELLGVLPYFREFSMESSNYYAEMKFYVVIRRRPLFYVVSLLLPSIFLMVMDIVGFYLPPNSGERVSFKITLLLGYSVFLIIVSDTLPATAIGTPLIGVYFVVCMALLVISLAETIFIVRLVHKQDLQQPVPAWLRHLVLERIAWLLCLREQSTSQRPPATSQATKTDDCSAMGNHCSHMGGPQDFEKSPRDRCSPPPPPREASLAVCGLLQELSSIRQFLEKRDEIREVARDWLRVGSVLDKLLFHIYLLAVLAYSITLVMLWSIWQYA

[6] = molecular target: 5-hydroxytryptamine receptor 4 (Homo sapiens, UniProt Q13639); experiment: Binding affinity to 5HT4 receptor
5-hydroxytryptamine receptor 4, sequence (Q13639 whole entry): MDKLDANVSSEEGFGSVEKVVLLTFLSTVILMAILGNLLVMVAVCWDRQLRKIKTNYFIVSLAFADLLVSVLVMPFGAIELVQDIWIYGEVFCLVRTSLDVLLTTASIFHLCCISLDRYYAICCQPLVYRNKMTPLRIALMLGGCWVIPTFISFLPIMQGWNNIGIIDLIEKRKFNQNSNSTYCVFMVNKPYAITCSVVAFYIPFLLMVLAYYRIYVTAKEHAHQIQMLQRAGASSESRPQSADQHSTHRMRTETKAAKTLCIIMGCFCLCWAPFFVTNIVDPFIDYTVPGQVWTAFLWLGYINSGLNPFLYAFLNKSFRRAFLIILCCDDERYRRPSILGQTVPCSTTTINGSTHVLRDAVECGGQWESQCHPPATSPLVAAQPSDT

[7] = Biodistribution in tumor of iv dosed mouse EMT6 cells bearing BALB/c mouse after 2 hrs; type: ADME, organism-based, Neoplasm; details: in vivo
Summary of the method: (§1)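 Female BALB/c mice were implanted s.c. in the scapular region with ~5×10^5 EMT-6 cells in PBS 11 days earlier, giving tumors of ~100-150 mg. The 18F tracer (~20 µCi per 150 µL, in 10% ethanol/90% water) was given via tail vein, and mice were killed at 5 min, 30 min, 1 h or 2 h. Tissues were weighed and gamma-counted against a diluted injected-dose standard, giving %ID/g.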

Bone = experiment: Biodistribution in iv dosed mouse EMT6 cells bearing BALB/c mouse bone after 2 hrs; type: ADME, organism-based, Bone element; details: in vivo; summary of the method: as §1
[8] = Ratio of drug level in tumor to muscle of mouse EMT6 cells bearing BALB/c mouse after 30 mins; type: ADME, cell-based; details: emt6, 0.5 h
Summary of the method: (§2)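 Tumor-to-tissue ratios were calculated from %ID/g values at 5 min, 30 min, 1 h and 2 h. The 18F tracer (~20 µCi, tail vein, 10% ethanol/90% water) was given to female BALB/c mice bearing s.c. EMT-6 tumors (~5×10^5 cells implanted 11 days prior; ~100-150 mg). Tissues were gamma-counted against a diluted standard of the injected dose.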

[9] = Ratio of drug level in tumor to fat of mouse EMT6 cells bearing BALB/c mouse after 30 mins; type: ADME, cell-based; details: emt6, 0.5 h; summary of the method: as §2
[10] = Ratio of drug level in tumor to muscle of […] EMT6 cells bearing BALB/c mouse after 2 hrs; type: ADME, cell-based; details: emt6, 2 h
Heart [11] = experiment: Biodistribution in iv dosed mouse EMT6 cells bearing BALB/c mouse heart after 30 mins; type: ADME, organism-based; details: in vivo, 0.5 h; summary of the method: as §1
[12] = Ratio of drug level in tumor to fat of mouse EMT6 cells bearing BALB/c mouse after 2 hrs; type: ADME, cell-based; details: emt6, 2 h; summary of the method: as §2
Brain [13] = experiment: Biodistribution in iv dosed mouse EMT6 cells bearing BALB/c mouse brain after 1 hr; type: ADME, organism-based; details: in vivo; summary of the method: as §1
[14] = Ratio of drug level in tumor to blood of mouse EMT6 cells bearing BALB/c mouse after 5 mins; type: ADME, cell-based; details: emt6, 5 min; summary of the method: as §2
Liver [15] = experiment: Biodistribution in iv dosed mouse EMT6 cells bearing BALB/c mouse liver after 5 mins; type: ADME, organism-based; details: in vivo; summary of the method: as §1
Blood [16] = experiment: Biodistribution in iv dosed mouse EMT6 cells bearing BALB/c mouse blood after 30 mins; type: ADME, organism-based; details: in vivo, 0.5 h; summary of the method: as §1
Muscle tissue [17] = experiment: Biodistribution in iv dosed mouse EMT6 cells bearing BALB/c mouse muscle after 30 mins; type: ADME, organism-based; details: in vivo, 0.5 h; summary of the method: as §1
[18] = Ratio of drug level in tumor to fat of mouse EMT6 cells bearing BALB/c mouse after 5 mins; type: ADME, cell-based; details: emt6, 5 min; summary of the method: as §2
[19] = Biodistribution in tumor of iv dosed mouse EMT6 cells bearing BALB/c mouse after 5 mins; type: ADME, organism-based, Neoplasm; details: in vivo; summary of the method: as §1
[20] = Ratio of drug level in tumor to blood of mouse EMT6 cells bearing BALB/c mouse after 2 hrs; type: ADME, cell-based; details: emt6, 2 h; summary of the method: as §2
[21] = Ratio of drug level in tumor to blood of mouse EMT6 cells bearing BALB/c mouse after 1 hr; type: ADME, cell-based; details: emt6, 1 h; summary of the method: as §2
[22] = Ratio of drug level in tumor to muscle of mouse EMT6 cells bearing BALB/c mouse after 2 hrs; type: ADME, cell-based; details: emt6, 2 h; summary of the method: as §2
Blood [23] = experiment: Biodistribution in iv dosed mouse EMT6 cells bearing BALB/c mouse blood after 1 hr; type: ADME, organism-based; details: in vivo; summary of the method: as §1
[24] = Ratio of drug level in tumor to blood of mouse EMT6 cells bearing BALB/c mouse after 30 mins; type: ADME, cell-based; details: emt6, 0.5 h; summary of the method: as §2
[25] = Ratio of drug level in tumor to muscle of […] EMT6 cells bearing BALB/c mouse after 1 hr; type: ADME, cell-based; details: emt6, 1 h
[26] = Ratio of drug level in tumor to muscle of mouse EMT6 cells bearing BALB/c mouse after 5 mins; type: ADME, cell-based; details: emt6, 5 min; summary of the method: as §2
Kidney = experiment: Biodistribution in iv dosed mouse EMT6 cells bearing BALB/c mouse kidney after 1 hr; type: ADME, organism-based; details: in vivo; summary of the method: as §1
Muscle tissue [27] = experiment: Biodistribution in iv dosed mouse EMT6 cells bearing BALB/c mouse muscle after 1 hr; type: ADME, organism-based; details: in vivo; summary of the method: as §1
Heart [28] = experiment: Biodistribution in iv dosed mouse EMT6 cells bearing BALB/c mouse heart after 5 mins; type: ADME, organism-based; details: in vivo; summary of the method: as §1
[29] = Ratio of drug level in tumor to muscle of […] EMT6 cells bearing BALB/c mouse after 5 mins; type: ADME, cell-based; details: emt6, 5 min
[30] = Ratio of drug level in tumor to muscle of mouse EMT6 cells bearing BALB/c mouse after 1 hr; type: ADME, cell-based; details: emt6, 1 h; summary of the method: as §2
Liver [31] = experiment: Biodistribution in iv dosed mouse EMT6 cells bearing BALB/c mouse liver after 30 mins; type: ADME, organism-based; details: in vivo, 0.5 h; summary of the method: as §1
Brain [32] = experiment: Biodistribution in iv dosed mouse EMT6 cells bearing BALB/c mouse brain after 30 mins; type: ADME, organism-based; details: in vivo, 0.5 h; summary of the method: as §1
[33] = Ratio of drug level in tumor to fat of mouse EMT6 cells bearing BALB/c mouse after 1 hr; type: ADME, cell-based; details: emt6, 1 h; summary of the method: as §2
[34] = Ratio of drug level in tumor to muscle of […] EMT6 cells bearing BALB/c mouse after 30 mins; type: ADME, cell-based; details: emt6, 0.5 h

`COc1ccc(C)cc1NC(=O)OC1CC2CCCC(C1)N2CCc1ccc(CCF)cc1` (configuration not stated) showed a Ki [1] of 276 nM, a logP [2] of 3.69 and a Ratio Ki [3] of 10. It also gave a Ki [4] of 2630 nM.

`COc1ccc(C)cc1NC(=O)OC1CC2CCCC(C1)N2Cc1ccc(CCF)cc1` (configuration not stated) showed a Ki [1] of 0.82 nM, a Ratio Ki [3] of 2090 and a Ki [4] of 1710 nM. For the same compound, the Activity (EMT6) was 2 nM.

Compound `COc1ccc(C)cc1NC(=O)OC1CC2CCCC(C1)N2Cc1ccncc1` (configuration not stated) has a Ki [1] of 522 nM, a logP [2] of 2.94 and a Ratio Ki [3] of 3. It also gave a Ki [4] of 1560 nM.

With `C=CCN1C2CCCC1CC(OC(=O)Nc1cc(C)ccc1OC)C2` (configuration not stated) the Ki [1] was 85.9 nM, the logP [2] was 2.86 and the Ratio Ki [3] was 15. The Ki [4] was 1260 nM.

Work on `CCn1c(=O)n(C(=O)NC2CC3CCC(C2)N3C)c2ccccc21` (configuration not stated) yielded a Ki [1] of 32 nM, a Ki [4] of 6300 nM and a Ki [5] of 1 nM. The Ki [6] was 13 nM.

With `COc1ccc(CCN2C3CCCC2CC(OC(=O)Nc2cc(C)ccc2OC)C3)cc1` (configuration not stated) the Ki [1] was 126 nM, the logP [2] was 3.22 and the Ratio Ki [3] was 4. It also gave a Ki [4] of 447 nM.

For `COc1ccc(C)cc1NC(=O)OC1CC2CCCC(C1)N2Cc1cccnc1` (configuration not stated), the Ki [1] was 184 nM, the logP [2] was 2.7 and the Ratio Ki [3] was 13. The Ki [4] was 2350 nM.

`COc1ccc(C)cc1NC(=O)OC1CC2CCCC(C1)N2CCc1ccc(N(C)C)cc1` (configuration not stated) gave a Ki [1] of 195 nM, a logP [2] of 3.36 and a Ratio Ki [3] of 10. The Ki [4] was 1870 nM.

`COc1ccc(CN2C3CCCC2CC(OC(=O)Nc2cc(C)ccc2OC)C3)cc1` (configuration not stated) gave a Ki [1] of 40.7 nM, a logP [2] of 3.3 and a Ratio Ki [3] of 8. For the same compound, the Ki [4] was 323 nM.

With `O=C(CCCN1CCC(O)(c2ccc(Cl)cc2)CC1)c1ccc(F)cc1` [HALOPERIDOL] the logP [2] was 3.36.

`COc1ccc(C)cc1NC(=O)OC1CC2CCCC(C1)N2Cc1ccc(CC[18F])cc1` (configuration not stated) showed an Activity [7] of 4.08 % ID/g, an Activity (Bone) of 5.68 % ID/g and an Activity [8] of 1.32 % ID/g. For the same compound, the Activity [9] was 0.45 % ID/g, the Activity [10] was 0.82 % ID/g and the Activity (Heart [11]) was 3.7 % ID/g. It also gave an Activity [12] of 0.32 % ID/g, an Activity (Brain [13]) of 1.55 % ID/g and an Activity [14] of 0.82 % ID/g. For the same compound, the Activity (Liver [15]) was 21.14 % ID/g, the Activity (Blood [16]) was 0.99 % ID/g and the Activity (Muscle tissue [17]) was 2.9 % ID/g. It also gave an Activity [18] of 0.65 % ID/g, an Activity [19] of 1.39 % ID/g and an Activity [20] of 6.96 % ID/g. For the same compound, the Activity [21] was 3.86 % ID/g, the Activity [22] was 2.53 % ID/g and the Activity (Blood [23]) was 0.93 % ID/g. For the same compound, the Activity [24] was 3.67 % ID/g, the Activity [25] was 0.42 % ID/g and the Activity [26] was 0.3 % ID/g. It also gave an Activity (Kidney) of 10.38 % ID/g, an Activity (Muscle tissue [27]) of 1.92 % ID/g and an Activity (Heart [28]) of 18.49 % ID/g. It also gave an Activity [29] of 0.01 % ID/g, an Activity [30] of 1.92 % ID/g and an Activity (Liver [31]) of 28.5 % ID/g. For the same compound, the Activity (Brain [32]) was 2.12 % ID/g, the Activity [33] was 0.41 % ID/g and the Activity [34] was 0.22 % ID/g.

`COc1ccc(C)cc1NC(=O)OC1CC2CCCC(C1)N2Cc1ccc(N(C)C)cc1` (configuration not stated) showed a Ki [1] of 2.58 nM, a logP [2] of 3.02 and a Ratio Ki [3] of 557. The Ki [4] was 1440 nM.

With `COc1ccc(C)cc1NC(=O)OC1CC2CCCC(C1)N2Cc1ccc(SC)cc1` (configuration not stated) the Ki [1] was 8190 nM, the logP [2] was 3.92 and the Ki [4] was 2020 nM.

With `COc1ccc(C)cc1NC(=O)OC1CC2CCCC(C1)N2Cc1ccccc1` (configuration not stated) the Ki [1] was 3.1 nM, the Ki [5] was greater than 1000 nM and the Ki [6] was greater than 1000 nM.

Work on `COc1ccc(C)cc1NC(=O)OC1CC2CCCC(C1)N2Cc1ccc(F)nc1` (configuration not stated) yielded a Ki [1] of 572 nM, a logP [2] of 3.21 and a Ratio Ki [3] of 4. It also gave a Ki [4] of 2510 nM.

With `COc1ccc(C)cc1C(=O)NCCCCN1CCc2cc(OO)c(OO)cc2C1` the Ki [1] was 10.3 nM and the Ki [4] was 3080 nM.

For `COc1ccc(C)cc1NC(=O)OC1CC2CCCC(C1)N2CCF` (configuration not stated), the Ki [1] was 143 nM, the logP [2] was 2.85 and the Ratio Ki [3] was 14. The Ki [4] was 2000 nM.

— ChEMBL document CHEMBL1143324, “New N-substituted 9-azabicyclo[3.3.1]nonan-3alpha-yl phenylcarbamate analogs as sigma2 receptor ligands: synthesis, in vitro characterization, and evaluation as PET imaging and chemosensitization agents” (Bioorg Med Chem, 2009)
